Sampled rows, rich in hits. Any-hit rate of the full collection: about 1.8%.
MT1-MMP act inh: inhibitors of human MT1-MMP activation; P50281; HT1080 RFP-PRO-GFP cells, GFP/RFP ratio fluorescence, overnight; percent of plate control window, DMSO zero; GFP/RFP ratio change, % at 20 µM; actives 0.061% (n = 360,000); AID 651647;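 active = GFP/RFP ratio change of at least 30% with cell ATP level not reduced by more than half and red fluorescence within 50% of control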
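Assay system: RFP-PRO-GFP reporter HT1080 cells; read-out basis: GFP/RFP fluorescence ratio; benchmarks: DMSO wells and RFP-L50D-GFP cells; doses: 20 µM single dose, 1% DMSO; schedule: overnight cell settling, then overnight compound exposure, 37 °C, 5% CO2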
Cneo AK release: causes C. neoformans cell lysis; adenylate kinase release luminescence, 4 h; normalised: neutral wells 0, clomiphene wells 100; lysis activity, % at 15 µM; actives 0.2% (n = 360,000);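 active = mean lysis activity across replicates of at least 80%, whatever share of replicates individually reach that level; inactive = mean lysis activity below 80%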
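Assay system: Cryptococcus neoformans yeast cells / Dosing: single-point compound dose / Timing: 4 h at 37 °C static, read 1 h later / Measured by: luminescence of released adenylate kinase using an AK detection reagent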
hiPSC survival: hiPSC single-cell survival enhancement; ATPlite luminescence; 100% = ROCK inhibitor wells, 0% = DMSO; survival enhancement, % at 20 µM; actives 0.044% (n = 360,000); AID 602274; in the data active = survival enhancement above about 18%;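 also: cells exposed to compounds for 16 hours before the ATP read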
rRNA inh HTS: selective bacterial rRNA inhibition in E. coli; E. coli WT GFP vs humanized-ribosome RFP mutants, fluorescence, 24 h; active compounds read low; DMSO median 0, no signal -100; GFP signal change (wild-type ribosome), % (concentration not given with the values); actives 1.6% (n = 350,000);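 active = significant combined selectivity score with lowered wild-type GFP, culture density cut under 30%, mutant RFP and density less affected; inactive = any of these conditions unmet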
DAGLB inh: diacylglycerol lipase beta (human) inhibition | Q8NCG7 | HEK293T DAGLB membrane lysate, EnzChek fluorogenic substrate | inhibition, % at 5.17 µM | actives 0.059% (n = 340,000); in the data active = inhibition above about 34%
Target sequence (Q8NCG7 whole entry, looked up): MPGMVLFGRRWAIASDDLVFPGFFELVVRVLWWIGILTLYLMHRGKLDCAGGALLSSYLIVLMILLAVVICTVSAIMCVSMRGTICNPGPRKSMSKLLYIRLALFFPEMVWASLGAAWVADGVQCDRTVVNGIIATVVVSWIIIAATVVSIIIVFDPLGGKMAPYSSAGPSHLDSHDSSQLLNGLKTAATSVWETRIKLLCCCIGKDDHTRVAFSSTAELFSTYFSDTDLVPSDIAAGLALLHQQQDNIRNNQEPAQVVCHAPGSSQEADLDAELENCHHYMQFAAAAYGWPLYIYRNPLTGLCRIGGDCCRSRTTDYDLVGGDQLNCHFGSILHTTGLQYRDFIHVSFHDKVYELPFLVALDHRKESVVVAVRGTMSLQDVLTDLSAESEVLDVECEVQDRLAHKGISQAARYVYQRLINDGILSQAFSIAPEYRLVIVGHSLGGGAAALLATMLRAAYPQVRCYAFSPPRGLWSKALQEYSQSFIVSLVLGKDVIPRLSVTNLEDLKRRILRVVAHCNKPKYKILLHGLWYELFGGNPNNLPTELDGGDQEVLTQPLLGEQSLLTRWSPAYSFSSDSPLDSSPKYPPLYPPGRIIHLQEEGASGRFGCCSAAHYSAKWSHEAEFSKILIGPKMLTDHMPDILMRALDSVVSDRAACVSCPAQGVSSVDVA
SKN-1 block: inhibitors of C. elegans SKN-1. actives 0.49% (n = 360,000). inhibition, % at 21.8 µM. AID 624304. C. elegans VP596 Pgst-4::GFP/RFP ratio, acrylamide-induced, 24 h;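 active = interference check ratio from 0.5 to 1.5 plus GFP to RFP signal ratio inhibition reaching or exceeding a fixed threshold, cut at about 30% in these data, passing the limit was not always enough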
Hits are given with their value; i = inactive; nt = not tested or not shown.

SMILES	MT1-MMP act inh	Cneo AK release	hiPSC survival	rRNA inh HTS	DAGLB inh	SKN-1 block
COCCN(C(=O)/C=C/c1ccccc1)c1c(N)n(Cc2ccccc2)c(=O)[nH]c1=O	i	nt	i	i	i	52
O=C(COC(=O)c1cc(=O)[nH]c2ccccc12)Nc1cccc(S(=O)(=O)N2CCOCC2)c1	i	i	i	-17	i	i
CCN(C[C@H]1N[C@H](CO)[C@H]1c1ccc(-c2ccccc2)cc1)C(=O)COC	nt	i	nt	i	nt	nt
COc1ccc(-c2cc(C(=O)N(C)Cc3ccc(F)cc3)c3ccccc3n2)cc1OC	i	i	i	-28.0	i	i
c1ccc(-c2noc(CSc3nc4ccccc4o3)n2)cc1	i	i	i	nt	i	44
CCC(=O)N1[C@H](C(=O)N2CCCCC2)[C@@H](CO)[C@@H]2Cn3c(ccc(-c4cccc(F)c4)c3=O)[C@@H]21	nt	nt	nt	i	nt	nt
CN(C)C(=O)c1ccc(NC(=O)COc2cccc(Oc3ccccc3)c2)cc1	i	i	i	-27	i	i
CC(C)C#Cc1cnc2c(c1)C(=O)N([C@H](C)CO)C[C@@H](C)[C@H](CN(C)Cc1ccccn1)O2	nt	i	nt	i	nt	nt
COc1cccc(OC)c1C(=O)Nc1cc(Cl)ccc1N1CCOCC1	i	i	i	nt	i	i
CCOC(=O)c1csc(NC(=O)CCSc2ccccc2)n1	i	nt	i	i	i	i
CN1/C(=C\C(=O)COC(=O)Cn2nnc(-c3ccccc3)n2)C(C)(C)c2ccccc21	39.0	i	i	nt	i	i
CCCC#Cc1cnc2c(c1)C(=O)N([C@H](C)CO)C[C@@H](C)[C@@H](CN(C)C(=O)Nc1ccc(OC)cc1)O2	nt	i	nt	i	nt	nt
CCc1ccc(Nc2oc(C)cc(=O)c2C(C)=O)cc1	i	i	i	nt	i	69
CN(Cc1ccccc1)C(=O)c1[nH]cnc1C(=O)NCc1ccccc1	i	i	i	-28	i	i
CCOC(=O)C1CCN(c2c([N+](=O)[O-])c(C(Cl)Cl)nn2-c2ccccc2)CC1	i	i	i	nt	i	i
COc1ccc(NS(=O)(=O)c2cccc(NC(=O)c3ccc(Cl)nc3)c2)cc1	i	nt	i	-25	i	i
O=C(NC(=S)NCc1ccc(-c2nc3ccccc3s2)cc1)c1ccco1	i	nt	i	nt	i	i
CCN1CCN(c2cc(C)c3cc(NC(=S)N4CCCC4)ccc3n2)CC1	i	nt	i	i	i	i
NC(=O)c1ccc(Nc2nnc(-c3ccc(O)cc3)c3ccccc23)cc1	i	nt	i	-23	i	i
Cc1c(OCC(=O)OC(C)(C)C)ccc2c3c(c(=O)oc12)CCC3	i	i	i	nt	i	i
COc1ccccc1-c1ccc2n(c1=O)C[C@H]1[C@H](CO)[C@@H](C(=O)NC3CCC3)N(C(=O)NC(C)C)[C@@H]21	nt	i	nt	i	nt	nt
Fc1ccc(-c2nnc(-c3ccc(Cl)cc3Cl)o2)cc1	i	i	i	i	i	48
COc1ccccc1C/C(N)=N/OC(=O)c1cccs1	i	nt	i	-25	i	i
Cc1sc2ncn(CC(=O)Nc3ccccc3F)c(=O)c2c1-c1ccccc1	i	i	i	-28	i	i
O=C(NCC1CC1)[C@@H]1[C@@H](CO)[C@@H]2Cn3c(ccc(/C=C/c4ccccc4)c3=O)[C@H]1N2C(=O)C1CCC1	nt	i	nt	i	nt	nt
SMILES	MT1-MMP act inh	Cneo AK release	hiPSC survival	rRNA inh HTS	DAGLB inh	SKN-1 block
CCCC(=O)Nc1ccc2c(c1)OC[C@H](C)N(C(=O)c1ccncc1)C[C@@H](C)[C@@H](OC)CN(C)C2=O	nt	i	nt	i	nt	nt
Cc1ccccc1S(=O)(=O)N[C@@H]1CC[C@H](CCNS(=O)(=O)c2cccc(F)c2)O[C@H]1CO	nt	89.9	nt	i	nt	nt
COc1ccc2[nH]c3c(=O)n4c(nc3c2c1)SCCC4	i	i	i	-28.1	nt	i
Cc1noc(C)c1NC(=O)Nc1ccc2c(c1)CC(=O)N([C@@H](C)CO)C[C@@H](C)[C@H](CN(C)S(C)(=O)=O)O2	nt	nt	nt	i	nt	nt
COc1ccccc1N1CCN(S(=O)(=O)c2ccccc2)CC1	i	i	i	nt	i	i
O=C(Nc1ccc2c(c1)OCCO2)c1ccc(S(=O)(=O)N2CCCCC2)cc1	i	i	i	-32	i	i
C/C=C/c1ccc([C@@H]2[C@H](CO)N(CCC(F)(F)F)C23CN(C(C)=O)C3)cc1	nt	nt	nt	i	nt	nt
CCC(=O)N1[C@@H]2Cn3c(ccc(C4=CCCCC4)c3=O)[C@H]1[C@@H](C(=O)N[C@H](C)c1ccccc1)[C@@H]2CO	nt	93	nt	i	nt	nt
Cc1ccc(NC2=C/C(=N/S(=O)(=O)c3cccs3)c3ccccc3C2=O)cc1	i	nt	i	nt	i	i
CCSc1nnc(-c2ccc(Cl)cc2Cl)o1	i	i	i	nt	i	67
CN(C)C(=O)[C@H]1[C@H](CO)[C@H]2Cn3c(ccc(-c4ccccc4F)c3=O)[C@H]2N1C(=O)c1cnccn1	nt	i	nt	i	nt	nt
CCC(=O)N1C[C@H](C)[C@H](OC)CN(C)C(=O)c2ccc(NC(=O)c3ccc(F)cc3)cc2OC[C@H]1C	nt	i	nt	i	nt	nt
CCC(=O)N1[C@H](CO)[C@H](c2ccccc2)[C@@H]1CN(CC)C(=O)c1cccc(F)c1	nt	99	nt	i	nt	nt
C[C@H](CO)N1C[C@H](C)[C@@H](CN(C)C(=O)Nc2ccccc2)Oc2ccc(NS(=O)(=O)c3cn(C)cn3)cc2CC1=O	nt	i	nt	i	nt	nt
Cc1c(OC(=O)CNC(=O)OC(C)(C)C)ccc2c3c(c(=O)oc12)CCC3	i	i	i	nt	i	45
CCC(C)(C)C(=O)Nc1ncc(S(=O)(=O)c2ccc([N+](=O)[O-])cc2)s1	i	i	i	nt	i	36
CC1CN(C)C(C)CC1OC(=O)C(c1ccccc1)c1ccccc1 (stereo not drawn)	i	i	i	i	nt	i
S=C(NCCc1ccc(Cl)cc1)NCc1ccccc1	i	114	i	nt	i	i
O=C(c1ccccc1)c1ccc(-c2ccc(O)cc2)cc1	i	i	i	-28	i	i
COc1ccccc1/C=C/C=N/n1c(-c2ccncc2)n[nH]c1=S	i	nt	i	nt	i	i
C[C@H](CO)N1C[C@H](C)[C@H](CN(C)Cc2ccc(C(F)(F)F)cc2)Oc2ccc(NC(=O)Nc3ccc(C(F)(F)F)cc3)cc2CC1=O	nt	i	nt	i	nt	nt
Cc1cccc(CN2CCN(C3CN(Cc4cn(Cc5ccc(Cl)cc5)nn4)S(=O)(=O)C3)CC2)c1 (stereo not drawn)	i	nt	i	-25	nt	i
COc1ccccc1N1CCN(CCC(=O)Nc2ccc3c(c2)OCO3)CC1	i	i	i	nt	i	48
CC(C)NC(=O)N1C[C@@H]2C(c3ccccc3)[C@H](C1)N2Cc1ccc(F)cc1 (stereo partly drawn)	nt	nt	nt	i	nt	nt
COc1ccc2c3c([nH]c2c1)[C@@H](CO)N(C(=O)C1CCC1)CC31CCN(C(=O)c2ccccn2)CC1	nt	nt	nt	i	nt	nt

Screening results as filed in PubChem BioAssay.
